Data reported in ChEMBL document CHEMBL1125647, “Synthesis and siderophore and antibacterial activity of N5-acetyl-N5-hydroxy-L-ornithine-derived siderophore-beta-lactam conjugates: iron-transport-mediated drug delivery” (1991).
Converted amounts (≈) assume the structure as drawn.

Columns and labels:
Type in all cases: functional
Streptococcus pneumoniae = experiment: Minimum inhibitory concentration was measured against streptococcus pneumonia PARK
Summary of the method: (§1)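 Standard agar dilution method; MICs determined externally by an industrial partner rather than in the authors' lab.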

Escherichia coli [1] = experiment: Minimum inhibitory concentration was measured against Escherichia coli EC14; summary of the method: as §1
Escherichia coli [2] = experiment: cell growth was measured against Escherichia coli RW193 using liquid growth assay at 0h
Summary of the method: (§2)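 Overnight cultures diluted 1:500 into Luria broth containing EDDA 10 μg/mL, with or without test compound at 100 μg/mL. Turbidity read as absorbance at 650 nm (table heading) at 0, 2 and 8 h. SA240 is an iucD:Tn5 siderophore-deficient derivative of SA100. RW193 is E. coli K12 entA, fhuA-positive. AN193 is entA, fhuA-negative, lacking the ferrichrome receptor.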

Salmonella [3] = experiment: Minimum inhibitory concentration was measured against salmonella X514; summary of the method: as §1
Escherichia coli [4] = experiment: cell growth was measured against Escherichia coli RW193 using liquid growth assay at 2 hr; summary of the method: as §2
Salmonella [5] = experiment: Minimum inhibitory concentration was measured against salmonella 1135; summary of the method: as §1
Shigella flexneri [6] = experiment: cell growth was measured against Shigella flexneri SA240 using liquid growth assay at 8 hr; summary of the method: as §2
Shigella flexneri [7] = experiment: cell growth was measured against Shigella flexneri SA240 using liquid growth assay at 0h; summary of the method: as §2
Escherichia coli [8] = experiment: cell growth was measured against Escherichia coli RW193 using liquid growth assay at 8 hr; summary of the method: as §2
Pseudomonas = experiment: Minimum inhibitory concentration was measured against Pseudomonas X528; summary of the method: as §1
Escherichia coli [9] = experiment: cell growth was measured against Escherichia coli AN193 using liquid growth assay at 2 hr; summary of the method: as §2
Shigella flexneri [10] = experiment: cell growth was measured against Shigella flexneri SA240 using liquid growth assay at 2 hr; summary of the method: as §2
[11] = test system: Staphylococcus epidermidis; experiment: Minimum inhibitory concentration was measured against staphylococcus epidermidis 222; summary of the method: as §1
Escherichia coli [12] = experiment: cell growth was measured against Escherichia coli AN193 using liquid growth assay at 8 hr; summary of the method: as §2
Escherichia coli [13] = experiment: cell growth was measured against Escherichia coli AN193 using liquid growth assay at 0h; summary of the method: as §2
Shigella flexneri [14] = experiment: The relative ability of compound to promote the growth of Shigella flexneri SA 100, a strain lacking the ability to synthesize siderophores was measured as zone stimulation at concentration of 0.1 mM
Summary of the method: (§3)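 S. flexneri SA100 grown overnight in Luria broth, seeded at 10^8/mL into Luria agar with EDDA (250 μg/mL). Compounds made as 10 mM aqueous stocks, diluted in water to 10, 1 or 0.1 mM. 10 μL applied on sterile paper disks. Incubated 37 °C, 18 h; diameters of growth-stimulation zones measured in mm.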

Shigella flexneri [15] = experiment: The relative ability of compound to promote the growth of Shigella flexneri SA 100, a strain lacking the ability to synthesize siderophores was measured as zone stimulation at concentration of 1 mM; summary of the method: as §3
Shigella flexneri [16] = experiment: The relative ability of compound to promote the growth of Shigella flexneri SA 100, a strain lacking the ability to synthesize siderophores was measured as zone stimulation at concentration of 10 mM; summary of the method: as §3

SMILES | MIC (Streptococcus pneumoniae) [µg/mL] | MIC (Escherichia coli [1]) [µg/mL] | MIC (Salmonella [3]) [µg/mL] | MIC (Salmonella [5]) [µg/mL] | MIC (Pseudomonas) [µg/mL] | MIC [11] [µg/mL] | Cell growth (Escherichia coli [2]) | Cell growth (Escherichia coli [4]) | Cell growth (Shigella flexneri [6]) | Cell growth (Shigella flexneri [7]) | Cell growth (Escherichia coli [8]) | Cell growth (Escherichia coli [9]) | Cell growth (Shigella flexneri [10]) | Cell growth (Escherichia coli [12]) | Cell growth (Escherichia coli [13]) | Zone of stimulation (Shigella flexneri [14]) [mm] | Zone of stimulation (Shigella flexneri [15]) [mm] | Zone of stimulation (Shigella flexneri [16]) [mm]
CC(=O)N(O)CCC[C@H](NC(=O)[C@H](CCCN(O)C(C)=O)NC(=O)[C@@H](N)CCCN(O)C(C)=O)C(=O)N[C@@H](C(=O)NC1C(=O)N2C(C(=O)O)=C(Cl)CC[C@H]12)c1ccc(O)cc1 (some centres undefined) | > 64 | > 32 | 0.06 (≈ 0.068 µM) | > 64 | > 128 | > 128 | 0.001 | 0.347 | 0.974 | 0.001 | 1.59 | 0.019 | 0.107 | 0.691 | 0.001 | – | – | –
CC(=O)N(O)CCC[C@H](NC(=O)[C@H](CCCN(O)C(C)=O)NC(=O)[C@@H](N)CCCN(O)C(C)=O)C(=O)N[C@@H](C(=O)NC1C(=O)N(OCC(=O)O)[C@H]1C)c1ccc(O)cc1 (some centres undefined) | – | – | – | – | – | – | – | – | – | – | – | – | – | – | – | 0 | 16 | 31
CC(=O)N(O)CCC[C@H](NC(=O)[C@H](CCCN(O)C(C)=O)NC(=O)[C@@H](N)CCCN(O)C(C)=O)C(=O)N[C@@H](C(=O)NC1C(=O)N(OCC(=O)O)[C@H]1C)c1ccccc1 (some centres undefined) | – | – | – | – | – | – | – | – | – | – | – | – | – | – | – | 0 | 12 | 28

The next lines start with results.

MIC (Streptococcus pneumoniae) [µg/mL] | MIC (Escherichia coli [1]) [µg/mL] | MIC (Salmonella [3]) [µg/mL] | MIC (Salmonella [5]) [µg/mL] | MIC (Pseudomonas) [µg/mL] | MIC [11] [µg/mL] | SMILES | Cell growth (Escherichia coli [2]) | Cell growth (Escherichia coli [4]) | Cell growth (Shigella flexneri [6]) | Cell growth (Shigella flexneri [7]) | Cell growth (Escherichia coli [8]) | Cell growth (Escherichia coli [9]) | Cell growth (Shigella flexneri [10]) | Cell growth (Escherichia coli [12]) | Cell growth (Escherichia coli [13]) | Zone of stimulation (Shigella flexneri [14]) [mm] | Zone of stimulation (Shigella flexneri [15]) [mm] | Zone of stimulation (Shigella flexneri [16]) [mm]
> 64 | > 64 | 0.125 (≈ 0.144 µM) | > 128 | > 128 | > 128 | CC(=O)N(O)CCC[C@H](NC(=O)[C@H](CCCN(O)C(C)=O)NC(=O)[C@@H](N)CCCN(O)C(C)=O)C(=O)N[C@@H](C(=O)NC1C(=O)N2C(C(=O)O)=C(Cl)CC[C@H]12)c1ccccc1 (some centres undefined) | – | – | – | – | – | – | – | – | – | – | – | –
0.5 | 1 | 0.25 | 1 | > 128 | 2 | N[C@@H](C(=O)N[C@@H]1C(=O)N2C(C(=O)O)=C(Cl)CS[C@H]12)c1ccccc1.O [CEFACLOR] | – | – | – | – | – | – | – | – | – | – | – | –
1 (≈ 2.86 µM) | 0.5 (≈ 1.43 µM) | 0.25 (≈ 0.715 µM) | 0.5 (≈ 1.43 µM) | > 128 | 2 (≈ 5.72 µM) | N[C@@H](C(=O)N[C@@H]1C(=O)N2C(C(=O)O)=C(Cl)CC[C@H]12)c1ccccc1 [LORACARBEF ANHYDROUS] | – | – | – | – | – | – | – | – | – | – | – | –
